# From PubChem
# In the library only some 11% were active in any assay of this set; here they are far more common.
# Lmaj promast: Leishmania major promastigote growth inhibition, primary screen; AID 1063, 2008; inhibition, % at 10 µM; actives 9% (n = 200,000); Leishmania major promastigotes, resazurin fluorescence viability;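 also: promastigotes grown with compound for 44 hours at 28 °C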
# Diaphorase inh: diaphorase inhibitors and chemical oxidizers, primary screen, counter-screen for diaphorase-coupled primary assays, biochemical, uHTS, resorufin fluorescence. actives 0.69% (n = 190,000). inhibition, % at 20 µM. diaphorase resazurin-to-resorufin fluorescence, NADH, 16 min; bacterial (C. kluyveri) enzyme, not human;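 active = primary screen inhibition at 20 µM above a set limit, cut at about 50% in these data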;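 also: plate controls were DMSO with full reaction for no effect and wells lacking NADH for full effect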
#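 Assay system: diaphorase enzyme from Clostridium kluyveri. Quantity: enzyme working solution with 0.14 U/mL diaphorase. Schedule: reaction incubation of 16 min at room temperature. Technique: resorufin fluorescence, excitation 544 nm, emission 590 nm. Controls: No-NADH positive control and DMSO neutral control.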
# G6PDH counter: L. mesenteroides G6PDH inhibitors, counter-screen for G6PDH-coupled screening assays, biochemical, Leuconostoc mesenteroides enzyme; glucose-6-phosphate dehydrogenase [Leuconostoc mesenteroides]; Purified L. mesenteroides G6PDH, diaphorase/resazurin coupled fluorescence, 45 min; inhibition, % at 5 µM; actives 0.12% (n = 200,000); AID 1020, 2008
# Diaphorase act: compounds boosting diaphorase resazurin reduction – biochemical, uHTS, resorufin fluorescence, counter-screen for diaphorase-coupled primary assays, primary screen. AID 1229, 2008. activation factor at 20 µM. actives 0.005% (n = 190,000). Diaphorase/resazurin coupled assay, 16 min; stronger effect = higher value; 1 = vehicle wells, 0 = NADH-free wells;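 active = diaphorase activity raised at least twofold by the compound at 20 µM; inactive = activation factor below 2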
#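 Material: Clostridium kluyveri diaphorase, purified enzyme; Quantity: enzyme 0.07 U/mL final; Medium: HEPES pH 7.4 buffer with MgCl2 and Tween 20; Dosing: single compound dose of 20 µM, 1% DMSO final; Schedule: 16 min reaction at room temperature; Measured by: red resorufin fluorescence at 544/590 nm excitation/emission.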
# WT yeast gro inh: growth inhibition of WT strain, primary screen, mitochondrial fusion inhibitor project, WT and mutant strains, chemical genetic; mitochondrial fusion phenotypic screen; inhibition, % at 10 µM; actives 2.1% (n = 190,000); AID 1362, 2008; in the data active = inhibition above about 58%; tested in S. cerevisiae
# Numbers without * were called inactive; · = no result shown. Rule as the data show it, unless noted: active = inhibition above about 50%; inactive = the rest.
SMILES,Lmaj promast,Diaphorase inh,G6PDH counter,Diaphorase act,WT yeast gro inh
COc1ccc(N2CCN(CCCNS(=O)(=O)c3c(C)noc3/C=C/N(C)C)CC2)cc1,8.0,-3.0,-30.8,1,8.3
COc1ccc(-c2c(C(C)=O)c(C)nc3sc4c(=N)n(N)cnc4c23)cc1,62.0*,16.5,-3.0,0.8,-5.2
Oc1ccc(CN2CCCCC2)c2cccnc12,100.6*,58.2*,50.4*,0.4,-8.9
Cc1occc1C(=O)N1CCCC(CCC(=O)NCc2ccc(F)c(F)c2)C1 (centres undefined),2.2,17.4,16.7,0.8,4.3
CCOC(=O)c1c(CCl)nc2ccccc2c1C,11.2,14.3,-0.4,0.9,-9.1
Cc1ccc(N2CCN(/N=C/c3c(C)nn(-c4ccccc4)c3Cl)CC2)cc1,89.3*,14.6,-2.8,0.9,-17.1
O=C(c1ccccc1)N1CCN(C2CCCCCC2)CC1,42.7,19.7,5.6,0.8,-8.6
COc1cc(CNCc2cccs2)ccc1OCC(N)=O,-2.9,10.9,4.2,0.9,-1.5
Cn1nc(C(F)(F)F)c2cc(C(=O)Nc3ccc(Cl)cc3)sc21,7.6,20.7,0.4,0.8,74.0*
Cc1ccc(NC(=O)c2cccc(OCc3c(C)noc3C)c2)cc1S(=O)(=O)Nc1ccccc1Cl,82.9*,22.4,10.9,0.8,4.6
c1ccc(-c2nnc(CSc3ccc4c(c3)OCCO4)o2)cc1,-4.1,58.8*,4.1,0.4,-13.7
COc1ccccc1CNC(=S)Nc1ccc2nc(N3CCN(C)CC3)cc(C)c2c1,100.4*,-14.1,0.5,1.1,17.9
Cc1c(Br)c([N+](=O)[O-])nn1CCCC(=O)N1CCN(c2ccccc2)CC1,69.8*,12.7,-17.4,0.9,18.3
CCOC(=O)/C(C#N)=C/c1cc2ccccc2nc1N1CCCCC1,88.5*,14.1,3.3,0.9,48.6
Cc1[nH]n(-c2ccccc2)c(=O)c1/C=N/N1C(=O)c2cccc3cccc(c23)C1=O,58.7*,2.0,13.6,1,3.6
CNc1c([N+](=O)[O-])cnn1-c1ccc(F)cc1,0.2,9.0,11.2,0.9,-5.7
COc1ccc(N2CCc3c(C)nc4c(OC)cc(OC)cc4c32)c(OC)c1,100.7*,20.4,3.6,0.8,51.0
COCC(C)n1c(SCC(=O)N2CCCCC2)nc2ccccc2c1=O (centres undefined),-1.8,12.5,6.4,0.9,-1.3
Cc1ccc(S(=O)(=O)NC(=O)NCc2ccc3c(c2)OCO3)cc1,-6.4,17.9,-10.0,0.8,-1.0
CCC(Oc1ccccc1)C(=O)Nc1ccc(-c2nnc(-c3ccco3)o2)cc1 (centres undefined),93.7*,20.7,-19.6,0.8,6.3
CN(C)c1ccc(N=c2sc3ccccc3n2C)cc1,98.3*,3.3,4.9,1,35.9
O=S(=O)(NCC(c1cccnc1)N1CCN(c2ccccc2F)CC1)c1cccs1 (centres undefined),78.5*,15.1,-4.4,0.8,-5.3
FC(F)(F)c1cnc(Sc2nc3nccc(-c4ccc(Cl)cc4)n3n2)c(Cl)c1,5.2,-2.9,1.2,1,96.1*
COc1ccc2cc(C(c3nnnn3C3CCCC3)N3CCc4ccccc4C3)c(=O)[nH]c2c1 (centres undefined),82.1*,55.7*,16.9,0.4,-3.6
NC(=S)Nc1ccc(Oc2ccc(NC(N)=S)cc2)cc1,-3.3,-1.5,2.8,1,4.9
SMILES,Lmaj promast,Diaphorase inh,G6PDH counter,Diaphorase act,WT yeast gro inh
Cc1cccc(N2CCN(C(=O)C(NS(=O)(=O)c3cccs3)c3ccccc3)CC2)c1C (centres undefined),62.2*,8.5,1.6,0.9,37.7
COC(=O)c1cc(C(=O)N2CCOCC2)cc([N+](=O)[O-])c1,0.9,10.4,5.5,0.9,-5.3
Cc1ccc2cc(CN(C(=O)c3ccco3)c3ccccc3C)c(=O)[nH]c2c1,9.1,9.0,2.9,0.9,96.5*
CCOC(=O)C1CCN(c2nc(-c3ccccc3)nc3c2oc2ccccc23)CC1,40.2,19.1,-2.2,0.8,25.4
CCOC(=O)C1(Cc2ccccc2)CCCN(CCCn2cccn2)C1 (centres undefined),90.6*,16.0,6.6,0.8,5.1
Cc1cc2cc(CN(CCN(C)C)C(=S)NCc3ccco3)c(=O)[nH]c2cc1C,12.8,4.9,5.1,1,-3.4
O/N=C/c1ccc2ccccc2c1,-6.4,-2.6,12.4,1,-29.9
O=c1oc2ccc3ccccc3c2cc1-c1nnc(-c2ccccc2)o1,-0.5,32.1,-0.1,0.7,3.0
CN(C)c1nnnn1-c1cccc(Oc2ncc(C(F)(F)F)cc2Cl)c1,0.5,9.9,9.2,0.9,-7.2
CC1C/C(=N/NC(=O)c2ccc(CSc3nc4ccccc4[nH]3)cc2)CC(C)(C)C1 (centres undefined),39.4,1.7,-2.6,1,-15.3
COc1ccc(CNC(=O)c2ccc(S(=O)(=O)N3CCCC3)cc2)cc1OC,5.8,-9.8,1.9,1.1,-3.4
CCc1ccc(-n2c(C)cc(/C=N/NC(=O)c3ccncc3)c2C)cc1,-3.0,83.8*,14.8,0.2,-3.6
CN(C)CCCN(C(=O)CCc1ccccc1)c1nc2ccc(Br)cc2s1,61.4*,-12.0,0.3,1.1,92.0
Nc1cccc2cnccc12,8.3,54.1*,29.6,0.5,3.5
Cc1ccccc1NC(=O)c1sc2nc3c(c(-c4ccco4)c2c1N)CCC3,-2.3,52.7*,6.3,0.5,-0.8
CCn1c(SCc2nc3cc(OC)c(OC)cc3c(=O)[nH]2)nnc1-c1ccncc1,-6.7,10.8,4.3,0.9,40.9
CCCCC1CCC(c2nc(-c3cccnc3)no2)CC1 (centres undefined),-6.0,21.1,14.6,0.8,68.1*
O=C(c1cccc(S(=O)(=O)NCc2ccccc2)c1)N1CCN(Cc2ccccc2)CC1,11.7,11.4,2.7,0.9,-7.8
CC(C)c1ccc(CN2CCC(C(=O)NCc3cccnc3)CC2)cc1,1.1,10.7,16.6,0.9,2.9
